Activity calls are given as the source filed them. The calls are words filed in the database; no cut-off is given here.
What was measured:
[1] = molecular target: T1, Nucleoside diphosphate kinase B (Homo sapiens, UniProt P22392); test: Binding affinity to NM23-H2 (unknown origin) by SPR analysis
[2] = molecular target: T1, Nucleoside diphosphate kinase B; test: Binding affinity to N-terminal NT-647-NHS labeled NM23-H2 (unknown origin) after 30 mins by MST analysis
Procedure, shortened: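 NM23-H2 N-terminally labeled with RED-NHS dye (20 μM protein, 30 min dark, RT), free dye removed; 200 nM labeled protein with compound from 500 μM, 16 twofold steps, 30 min RT in 50 mM Tris-HCl pH 7.4, 150 mM NaCl, 10 mM MgCl2, 0.05% Tween-20; KD at half-plateau.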

[3] = Binding affinity to Htg21 telomeric G-quadruplex DNA (unknown origin) at 40 uM after 30 mins by SPR analysis
[4] = Binding affinity to biotin-labeled 18-mer duplex DNA hairpin (unknown origin) at 40 uM after 30 mins by SPR analysis
[5] = molecular target: T1, Nucleoside diphosphate kinase B; test: Binding affinity to NM23-H2 (unknown origin) assessed as ratio of Kd for protein interaction with biotin-labeled Pu22 c-myc G-quadruplex DNA in presence and absence of compound after 1 hr by ELISA
[6] = molecular target: T1, Nucleoside diphosphate kinase B; test: Binding affinity to NM23-H2 (unknown origin) up to 40 uM by SPR analysis

T1 sequence (P22392 whole entry): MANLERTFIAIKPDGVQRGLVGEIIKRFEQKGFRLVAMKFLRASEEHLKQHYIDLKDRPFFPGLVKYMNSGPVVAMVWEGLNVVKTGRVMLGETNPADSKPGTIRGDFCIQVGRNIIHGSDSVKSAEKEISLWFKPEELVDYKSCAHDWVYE

SMILES | Kd [1] [µM] | Kd [2] [µM] | Activity [3] | Activity [4] | Ratio [5] | Activity [6]
CN(C)CCNc1cc2nc3n(c(=O)c2cc1F)CC/C3=C\c1ccc(OCc2ccccc2)cc1O | 8.1 | 6.4 | inactive | inactive | > 3 | –
CCN(CC)CCCNc1cc2nc3n(c(=O)c2cc1F)CC/C3=C\c1ccc(N(CC)CC)cc1O | 13.9 | 11.7 | inactive | inactive | 2.1 to 2.6 | –
COc1ccc(/C=C2\CCn3c2nc2cc(NCCCN4CCOCC4)c(F)cc2c3=O)cc1 | 28.4 | 25.6 | inactive | inactive | – | –
CCN(CC)CCCNc1cc2nc3n(c(=O)c2cc1F)CC/C3=C\c1ccc(OCc2ccccc2)c(O)c1 | 16.7 | 25.8 | inactive | inactive | > 3 | –
CC(C)Oc1ccc(/C=C2\CCn3c2nc2cc(NCCCN(C)C)c(F)cc2c3=O)cc1 | 9.6 | 15.4 | inactive | inactive | > 3 | –
CCN(CC)CCCNc1cc2nc3n(c(=O)c2cc1F)CC/C3=C\c1cc(OC)c(OC)c(OC)c1 | 16.3 | 28.2 | inactive | inactive | – | –
O=c1c2cc(F)c(NCCCN3CCOCC3)cc2nc2n1CC/C2=C\c1ccc(OCc2ccccc2)cc1O | 14.3 | 16.9 | inactive | inactive | – | –
O=Cc1ccc(/C=C2\CCn3c2nc2cc(NCCCN4CCOCC4)c(F)cc2c3=O)cc1 | 38 | – | inactive | inactive | – | –
COc1cc(/C=C2\CCn3c2nc2cc(NCCCN(C)C)c(F)cc2c3=O)cc(OC)c1O | 13.3 | 16.5 | inactive | inactive | – | –
C#CCOc1ccc(/C=C2\CCn3c2nc2cc(NCCCN(C)C)c(F)cc2c3=O)cc1 | 25.6 | 8.9 | inactive | inactive | – | –
CN(C)CCCNc1cc2nc3n(c(=O)c2cc1F)CC/C3=C\c1ccc(/C=C/c2ccccn2)cc1 | 8.5 | 10.8 | inactive | inactive | > 3 | –
CCN(CC)CCCNc1cc2nc3n(c(=O)c2cc1F)CC/C3=C\c1ccc(N2CCCCC2)cc1 | – | – | inactive | inactive | – | inactive
CCN(CC)CCCNc1cc2nc3n(c(=O)c2cc1F)CC/C3=C\c1ccc(/C=C/c2ccccn2)cc1 | 13.8 | 20.8 | inactive | inactive | 2.1 to 2.6 | –
CCN(CC)CCCNc1cc2nc3n(c(=O)c2cc1F)CC/C3=C\c1ccc(C(F)(F)F)cc1 | – | 59.4 | inactive | inactive | – | inactive
COc1ccc(/C=C2\CCn3c2nc2cc(NCCCN(C)C)c(F)cc2c3=O)cc1OC | 15.8 | 19.2 | inactive | inactive | – | –
CN(C)CCNc1cc2nc3n(c(=O)c2cc1F)CC/C3=C\c1ccc(C=O)cc1 | – | 68 | inactive | inactive | – | inactive
O=c1c2cc(F)c(N3CCOCC3)cc2nc2n1CC/C2=C\c1ccc(OCc2ccccc2)cc1O | – | 56 | inactive | inactive | – | inactive
CCN(CC)CCCNc1cc2nc3n(c(=O)c2cc1F)CC/C3=C\c1ccc(N2CCOCC2)cc1 | – | 55.3 | inactive | inactive | – | inactive
CCN(CC)c1ccc(/C=C2\CCn3c2nc2cc(NCCCN4CCOCC4)c(F)cc2c3=O)cc1 | – | – | inactive | inactive | – | inactive
CN(C)CCCNc1cc2nc3n(c(=O)c2cc1F)CC/C3=C\c1ccc(Oc2ccccc2)cc1 | 12.4 | 16.3 | inactive | inactive | – | –
O=c1c2cc(F)c(NCCCN3CCOCC3)cc2nc2n1CC/C2=C\c1ccc(F)cc1 | – | 44.2 | inactive | inactive | – | inactive

Next, values leading:

Kd [1] [µM] | Kd [2] [µM] | Activity [3] | Activity [4] | Ratio [5] | Activity [6] | SMILES
17.1 | 25.1 | inactive | inactive | – | – | CCN(CC)CCCNc1cc2nc3n(c(=O)c2cc1F)CC/C3=C\c1ccc(OC)c(OC)c1
– | 45.7 | inactive | inactive | – | inactive | CCN(CC)c1ccc(/C=C2\CCn3c2nc2cc(NCCN(C)C)c(F)cc2c3=O)cc1
– | – | inactive | inactive | – | inactive | O=c1c2cc(F)c(NCCCN3CCOCC3)cc2nc2n1CC/C2=C\c1ccc(N2CCCCC2)cc1
15.4 | 23.5 | inactive | inactive | – | – | CCN(CC)CCCNc1cc2nc3n(c(=O)c2cc1F)CC/C3=C\c1ccc(OC)cc1
18.5 | 23.6 | inactive | inactive | – | – | COc1cc(/C=C2\CCn3c2nc2cc(NCCCN4CCOCC4)c(F)cc2c3=O)cc(OC)c1OC
20.6 | 21 | inactive | inactive | – | – | CCCOc1ccc(/C=C2\CCn3c2nc2cc(NCCCN(C)C)c(F)cc2c3=O)cc1
– | – | inactive | inactive | – | inactive | CCN(CC)CCCNc1cc2nc3n(c(=O)c2cc1F)CC/C3=C\c1ccc(C(C)C)cc1
– | 61.6 | inactive | inactive | – | inactive | CCN(CC)CCCNc1cc2nc3n(c(=O)c2cc1F)CC/C3=C\c1ccc(F)cc1
9.2 | 10.7 | inactive | inactive | – | – | CN(C)CCCNc1cc2nc3n(c(=O)c2cc1F)CC/C3=C\c1ccc(O)c(O)c1
– | – | inactive | inactive | – | inactive | O=c1c2cc(F)c(NCCCN3CCOCC3)cc2nc2n1CC/C2=C\c1ccc(N2CCOCC2)cc1
14.6 | 20.6 | inactive | inactive | > 3 | – | CCN(CC)CCCNc1cc2nc3n(c(=O)c2cc1F)CC/C3=C\c1ccc(OCc2ccccc2)cc1
– | 72.8 | inactive | inactive | – | inactive | CCN(CC)CCCNc1cc2nc3n(c(=O)c2cc1F)CC/C3=C\c1ccccc1OC
– | 27.5 | inactive | inactive | – | inactive | C#CCOc1ccc(/C=C2\CCn3c2nc2cc(NCCN(C)C)c(F)cc2c3=O)cc1
– | – | inactive | inactive | – | inactive | O=c1c2cc(F)c(NCCCN3CCOCC3)cc2nc2n1CC/C2=C\c1ccc(C(F)(F)F)cc1
– | – | inactive | inactive | – | inactive | CC(C)c1ccc(/C=C2\CCn3c2nc2cc(NCCCN4CCOCC4)c(F)cc2c3=O)cc1

From ChEMBL document CHEMBL4017489, “Design, Synthesis, and Evaluation of New Selective NM23-H2 Binders as c-MYC Transcription Inhibitors via Disruption of the NM23-H2/G-Quadruplex Interaction” (J Med Chem, 2017)
